Test results published in ChEMBL document CHEMBL2163234, “Design and characterization of optimized adenosine A₂A/A₁ receptor antagonists for the treatment of Parkinson's disease” (J Med Chem, 2012).
Values belong to the compound of their own block, whether it stands above or below them. Active and inactive are the calls of the source. No cut-off for these calls is given here.

Tests used:
Rattus norvegicus [1] = experiment: Reversal of haloperidol-induced catalepsy in Sprague-Dawley rat at 10 mg/kg, po dosed 60 mins before haloperidol challenge and measured 1 to 4 hrs post dose; format: functional, organism-based; design: dose 10 mg/kg
Mus musculus [2] = experiment: Reversal of haloperidol-induced catalepsy in po dosed BALB/c mouse measured 1 hr post dose; format: functional; conditions: for minimal effective dose: read-out: MED
Procedure, shortened: (§1)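 Fasted male Balb/c mice receive haloperidol 1 mg/kg sc in 0.3% tartaric acid/saline, then drug po in 0.5% methylcellulose 30 min later (0.1–10.0 mg/kg, or 10 mg/kg as % reversal). At 1 h post-dose, forepaws are placed on a bar 3.5 cm high and time in cataleptic position is recorded (max 60 s). Blinded; n = 8–12; mean ± SEM; Dunnett test.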

[3] = Clearance in BALB/c mouse at 2 mg/kg, iv and 10 mg/kg, po administered as single dose; format: ADME, organism-based; conditions: in vivo
Procedure, shortened: (§2)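 Fasted animals (male Sprague-Dawley rats, male Balb/c mice, male and female cynomolgus monkeys) received a single iv dose or oral 10 mg/kg in 0.5% methylcellulose. Blood came from 3–4 animals per time point by orbital sinus (rats) or cardiac puncture (mice), or serially by venipuncture (monkeys). Plasma was acetonitrile-precipitated and analysed by LC-MS/MS (LOQ 0.7–2 ng/mL), with noncompartmental analysis.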

[4] = Clearance in Sprague-Dawley rat at 2 mg/kg, iv and 10 mg/kg, po administered as single dose; format: ADME, organism-based; conditions: in vivo; procedure, shortened: as §2
[5] = Clearance in cynomolgus monkey at 1 mg/kg, iv and 10 mg/kg, po administered as single dose; format: ADME, organism-based, Macaca fascicularis; conditions: in vivo; procedure, shortened: as §2
[6] = Volume of distribution at steady state in BALB/c mouse at 2 mg/kg, iv administered as single dose; format: ADME, organism-based; design: dose 2 mg/kg, route intravenous; conditions: in vivo, read-out: Vdss; procedure, shortened: as §2
[7] = Volume of distribution at steady state in Sprague-Dawley rat at 2 mg/kg, iv administered as single dose; format: ADME, organism-based; design: dose 2 mg/kg, route intravenous; conditions: in vivo, read-out: Vdss; procedure, shortened: as §2
[8] = Volume of distribution at steady state in cynomolgus monkey at 1 mg/kg, iv administered as single dose; format: ADME, organism-based, Macaca fascicularis; design: dose 1 mg/kg, route intravenous; conditions: in vivo, read-out: Vdss; procedure, shortened: as §2
Adenosine receptor A2a = Adenosine receptor A2a (Homo sapiens, UniProt P29274); experiment: Antagonist activity at human Adenosine receptor A2a assessed as inhibition of cAMP production; format: functional
Chain of Adenosine receptor A2a (P29274 whole entry): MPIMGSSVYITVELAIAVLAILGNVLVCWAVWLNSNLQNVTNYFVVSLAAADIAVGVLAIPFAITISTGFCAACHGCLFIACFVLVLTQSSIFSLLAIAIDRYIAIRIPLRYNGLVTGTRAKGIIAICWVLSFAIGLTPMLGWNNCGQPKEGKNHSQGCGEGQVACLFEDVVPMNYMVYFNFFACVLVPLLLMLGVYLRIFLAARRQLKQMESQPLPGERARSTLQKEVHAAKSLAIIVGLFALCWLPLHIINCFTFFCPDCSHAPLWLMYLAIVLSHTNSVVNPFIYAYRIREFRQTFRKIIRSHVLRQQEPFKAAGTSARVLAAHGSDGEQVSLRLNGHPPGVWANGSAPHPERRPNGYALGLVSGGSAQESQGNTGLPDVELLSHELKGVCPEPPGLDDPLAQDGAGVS

Adenosine receptor A1 = target: T1, Adenosine receptor A1 (Homo sapiens, UniProt P30542); experiment: Antagonist activity at human Adenosine receptor A1 assessed as inhibition of cAMP production; format: functional
T1 sequence (P30542 whole entry): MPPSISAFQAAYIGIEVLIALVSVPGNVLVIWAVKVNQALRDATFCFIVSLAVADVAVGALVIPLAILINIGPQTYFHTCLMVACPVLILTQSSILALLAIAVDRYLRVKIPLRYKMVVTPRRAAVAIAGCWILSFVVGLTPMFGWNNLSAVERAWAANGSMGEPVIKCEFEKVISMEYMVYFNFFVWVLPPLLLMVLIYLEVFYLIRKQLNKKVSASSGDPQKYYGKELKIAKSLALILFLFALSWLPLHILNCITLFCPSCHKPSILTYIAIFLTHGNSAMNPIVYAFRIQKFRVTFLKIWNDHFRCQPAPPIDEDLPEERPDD

Mus musculus [9] = experiment: Reversal of haloperidol-induced catalepsy in BALB/c mouse at 10 mg/kg, po measured 1 hr post dose; format: functional; procedure, shortened: as §1
Mus musculus [10] = experiment: Reversal of haloperidol-induced catalepsy in BALB/c mouse assessed as time duration of anticataleptic activity mouse at 10 mg/kg, po; format: functional
Procedure, shortened: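 Duration study: fasted male Balb/c mice are dosed with haloperidol 1 mg/kg sc, then drug 10 mg/kg po in 0.5% methylcellulose. Bar-test catalepsy time (max 60 s) is measured repeatedly at 30 min and at 1, 2 and 4 h after dosing. n = 8 per group; mean ± SEM; Dunnett test.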

Rattus norvegicus [11] = experiment: Reversal of haloperidol-induced catalepsy in po dosed Sprague-Dawley rat dosed 60 mins before haloperidol challenge and measured 1 hr post dose; format: functional; conditions: for minimal effective dose: read-out: MED
[12] = Volume of distribution at steady state in cynomolgus monkey at 2 mg/kg, iv administered as single dose; format: ADME, organism-based, Macaca fascicularis; design: dose 2 mg/kg, route intravenous; conditions: in vivo, read-out: Vdss; procedure, shortened: as §2
[13] = Clearance in cynomolgus monkey at 2 mg/kg, iv and 10 mg/kg, po administered as single dose; format: ADME, organism-based, Macaca fascicularis; conditions: in vivo; procedure, shortened: as §2
Rattus norvegicus [14] = experiment: Antiparkinsonian activity in Sprague-Dawley rat 6-OHDA lesion model assessed as increase in number of contralateral rotations dosed orally 6 weeks post OHDA-challenge; format: functional, organism-based
Procedure, shortened: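 Rats receive 6-OHDA 12 μg unilaterally into the medial forebrain bundle. Inclusion required ≥125 contralateral rotations in 1 h after apomorphine 0.05 mg/kg sc. Design is within-subject, with drug 0.1–10.0 mg/kg po in 20% HPβCD after 30 min acclimation. Contralateral 360° turns are counted by a tethered optical sensor for 60 min. Mean ± SEM, n = 16, Tukey test.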

Rattus norvegicus [15] = experiment: Antiparkinsonian activity in Sprague-Dawley rat 6-OHDA lesion model assessed as potentiation of 10 mg/kg, po L-DOPA-induced increase in number of contralateral rotations dosed orally 6 weeks post OHDA-challenge; format: functional; conditions: 1008 h, read-out: MED
Procedure, shortened: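 Rats lesioned unilaterally in the medial forebrain bundle with 6-OHDA 12 μg were selected by apomorphine rotation (≥125 turns/h). Each rat serves as its own control, with randomized session days. Drug 0.1–10.0 mg/kg po (20% HPβCD) is given and followed 60 min later by L-DOPA 10 mg/kg po plus carbidopa, with rotations recorded over 120 min. Total contralateral turns reported; n = 16; Tukey test.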

[16] = Half life in BALB/c mouse at 10 mg/kg, po administered as single dose; format: ADME, organism-based; design: dose 10 mg/kg, route oral; conditions: in vivo; procedure, shortened: as §2
[17] = Terminal half life in Sprague-Dawley rat at 10 mg/kg, po administered as single dose; format: ADME, organism-based; design: dose 10 mg/kg, route oral; conditions: in vivo, read-out: beta t1/2 (converted); procedure, shortened: as §2
[18] = Terminal half life in cynomolgus monkey at 10 mg/kg, po administered as single dose; format: ADME, organism-based, Macaca fascicularis; design: dose 10 mg/kg, route oral; conditions: in vivo, read-out: beta t1/2 (converted); procedure, shortened: as §2
[19] = Cmax in BALB/c mouse plasma at 10 mg/kg, po administered as single dose; format: ADME, organism-based; design: dose 10 mg/kg, route oral; procedure, shortened: as §2
[20] = Cmax in Sprague-Dawley rat plasma at 10 mg/kg, po administered as single dose; format: ADME, organism-based; design: dose 10 mg/kg, route oral; procedure, shortened: as §2
[21] = Cmax in cynomolgus monkey plasma at 10 mg/kg, po administered as single dose; format: ADME, organism-based, Macaca fascicularis; design: dose 10 mg/kg, route oral; procedure, shortened: as §2
[22] = Oral bioavailability in BALB/c mouse at 10 mg/kg administered as single dose; format: ADME, organism-based; conditions: in vivo; procedure, shortened: as §2
[23] = Oral bioavailability in Sprague-Dawley rat at 10 mg/kg administered as single dose; format: ADME, organism-based; conditions: in vivo; procedure, shortened: as §2
[24] = Oral bioavailability in cynomolgus monkey at 10 mg/kg administered as single dose; format: ADME, organism-based, Macaca fascicularis; conditions: in vivo; procedure, shortened: as §2
[25] = Cmax in Sprague-Dawley rat brain at 2 mg/kg, iv and 10 mg/kg, po administered as single dose; format: ADME, organism-based
Procedure, shortened: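 Tissue distribution: fasted male Sprague-Dawley rats get 10 mg/kg po in 0.5% methylcellulose. Four rats per time point are euthanized, and brain is weighed, homogenized in methanol, evaporated and reconstituted. Blood and plasma are acetonitrile-treated. Drug levels are measured by LC-MS/MS.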

Mus musculus [26] = experiment: Antiparkinsonian activity in CF-1 mouse assessed as reversal of reserpine-induced akinesia administered orally 18 hrs before reserpine challenge and measured 60 mins post dose by spontaneous locomotor activity assay; conditions: CF-1, po, read-out: MED
Rattus norvegicus [27] = experiment: Antiparkinsonian activity in Wistar rat assessed as reversal of reserpine-induced akinesia administered orally 18 hrs before reserpine challenge and measured 60 mins post dose by spontaneous locomotor activity assay; conditions: for minimal effective dose: po, read-out: MED
Rattus norvegicus [28] = experiment: Reversal of haloperidol-induced catalepsy in Sprague-Dawley rat assessed as time duration of anticataleptic activity at 1 mg/kg, po dosed 60 mins before haloperidol challenge and measured post dose

Compound: Nc1nc(-c2ccccc2)c2c(n1)-c1cc(CN3CCCC3)ccc1C2=O
Activity (Rattus norvegicus [1]): Active
ED50 (Mus musculus [2]): 0.2 mg/kg
clearance [3]: 440 mL/min/kg
clearance [4]: 85 mL/min/kg
clearance [5]: 56 mL/min/kg
Vd [6]: 13 L/kg
Vd [7]: 7 L/kg
Vd [8]: 7 L/kg

Compound: Nc1nc(-c2ccccc2)c2c(n1)-c1cc(Cc3cncc(F)c3)ccc1C2=O
Ki (Adenosine receptor A2a): 1.3 nM
Ki (Adenosine receptor A1): 6 nM
Activity (Mus musculus [9]): 100%

Compound: CC1CC[C@@H](C)N1Cc1ccc2c(c1)-c1nc(N)nc(-c3ccccc3)c1C2=O (mixture of isomers)
Ki (Adenosine receptor A2a): 13.1 nM
Ki (Adenosine receptor A1): 37.3 nM
ED50 (Mus musculus [2]): 3.2 mg/kg

Compound: N#Cc1cncc(Cc2ccc3c(c2)-c2nc(N)nc(-c4ccccc4)c2C3=O)c1
Ki (Adenosine receptor A2a): 1.4 nM
Ki (Adenosine receptor A1): 5.2 nM
Activity (Mus musculus [9]): 100%
Time (Mus musculus [10]): 2 h

Compound: Nc1nc(-c2ccccc2)c2c(n1)-c1cc(Cc3cnccc3Cl)ccc1C2=O
Ki (Adenosine receptor A2a): 0.1 nM
Ki (Adenosine receptor A1): 0.5 nM
Activity (Mus musculus [9]): 100%

Compound: Nc1nc(-c2ccccc2)c2c(n1)-c1cc(CN3C4CCC3CC4)ccc1C2=O
Ki (Adenosine receptor A2a): 3.1 nM
Ki (Adenosine receptor A1): 223 nM
ED50 (Mus musculus [2]): 1 mg/kg

Compound: CN1CCN(C(=O)c2ccc3c(c2)-c2nc(N)nc(-c4ccccc4)c2C3=O)CC1
Activity (Rattus norvegicus [11]): Dose-dependent effect
ED50 (Rattus norvegicus [11]): 0.6 mg/kg
minimal effective dose (Rattus norvegicus [11]): 1 mg/kg
ED50 (Mus musculus [2]): 0.4 mg/kg
minimal effective dose (Mus musculus [2]): 1 mg/kg
Time (Mus musculus [10]): 4 h
Vd [12]: 4 L/kg
clearance [13]: 15 mL/min/kg
Activity (Rattus norvegicus [14]): Dose-dependent effect
minimal effective dose (Rattus norvegicus [15]): 1 mg/kg
clearance [3]: 37 mL/min/kg
clearance [4]: 52 mL/min/kg
Vd [6]: 11 L/kg
Vd [7]: 6 L/kg
half-life [16]: 3.8 h
half-life [17]: 3.6 h
half-life [18]: 4.3 h
Cmax [19]: 1700 nM
Cmax [20]: 968 nM
Cmax [21]: 1460 nM
bioavailability [22]: 41%
bioavailability [23]: 45%
bioavailability [24]: 47%
Cmax [25]: 459 nM
minimal effective dose (Mus musculus [26]): 1 mg/kg
Activity (Rattus norvegicus [27]): Dose-dependent effect
minimal effective dose (Rattus norvegicus [27]): 1 mg/kg

Compound: Nc1nc(-c2ccccc2)c2c(n1)-c1cc(OCCN3CCOCC3)ccc1C2=O
Activity (Rattus norvegicus [11]): Dose-dependent effect
ED50 (Rattus norvegicus [11]): 0.3 mg/kg
minimal effective dose (Rattus norvegicus [11]): 1 mg/kg
ED50 (Mus musculus [2]): < 0.1 mg/kg
minimal effective dose (Mus musculus [2]): 0.1 mg/kg
Time (Mus musculus [10]): 4 h
Vd [12]: 2 L/kg
clearance [13]: 7 mL/min/kg
Activity (Rattus norvegicus [14]): Dose-dependent effect
minimal effective dose (Rattus norvegicus [15]): 1 mg/kg
clearance [3]: 97 mL/min/kg
clearance [4]: 19 mL/min/kg
Vd [6]: 5 L/kg
Vd [7]: 1 L/kg
half-life [16]: 1.1 h
half-life [17]: 1.2 h
half-life [18]: 5.5 h
Cmax [19]: 1080 nM
Cmax [20]: 1650 nM
Cmax [21]: 2770 nM
bioavailability [22]: 61%
bioavailability [23]: 18%
bioavailability [24]: 55%
Cmax [25]: 4160 nM
Time (Rattus norvegicus [28]): 4 h
minimal effective dose (Mus musculus [26]): 1 mg/kg
Activity (Rattus norvegicus [27]): Dose-dependent effect
minimal effective dose (Rattus norvegicus [27]): 1 mg/kg

Now from value to compound, other results behind:

Ki (Adenosine receptor A2a): 0.7 nM
Ki (Adenosine receptor A1): 2.5 nM
Compound: Nc1nc(-c2ccccc2)c2c(n1)-c1cc(Cc3ccncc3F)ccc1C2=O
Activity (Mus musculus [9]): 100%

Ki (Adenosine receptor A2a): 0.5 nM
Ki (Adenosine receptor A1): 1.8 nM
Compound: Nc1nc(-c2ccccc2)c2c(n1)-c1cc(C(=O)c3cccnc3)ccc1C2=O
Activity (Mus musculus [9]): <50%

Ki (Adenosine receptor A2a): 0.3 nM
Ki (Adenosine receptor A1): 2.4 nM
Compound: Nc1nc(-c2ccccc2)c2c(n1)-c1cc(Cc3cccnc3)ccc1C2=O
ED50 (Mus musculus [2]): < 1 mg/kg
Time (Mus musculus [10]): 4 h

Ki (Adenosine receptor A2a): 1.6 nM
Ki (Adenosine receptor A1): 29.3 nM
Compound: Nc1nc(-c2ccccc2)c2c(n1)-c1cc(C(F)(F)c3cccnc3)ccc1C2=O
Activity (Mus musculus [9]): <50%
